According to ChEMBL document CHEMBL1649231, “In vitro activities of panduratin A against clinical Staphylococcus strains” (2009):

How the values were obtained:
Type in all cases: functional
[1] = system: Staphylococcus haemolyticus; test: Antimicrobial activity against methicillin-resistant coagulase-negative Staphylococcus haemolyticus assessed as susceptible isolates after 24 hrs by broth microdilution method
[2] = system: Staphylococcus haemolyticus; test: Antimicrobial activity against methicillin-resistant coagulase-negative Staphylococcus haemolyticus after 24 hrs by broth microdilution method
In short: (§1)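 Clinical isolates came from blood, body fluids, genital secretions, pus or sputum, identified conventionally or by Vitek. MICs were run by CLSI M7-A6 broth microdilution in Mueller-Hinton broth with 5 × 10^5 CFU/ml inoculum. Agents were twofold serially diluted, starting from 10% DMSO. Drug-free and uninoculated controls were included. Plates were incubated aerobically at 37°C for 24 h; MIC is the lowest concentration giving no visible growth.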

[3] = system: Staphylococcus simulans; test: Bactericidal activity against methicillin-susceptible coagulase-negative Staphylococcus simulans after 24 hrs by plate counting method; details: for MBC: Staphylococcus simulans, 24 h
In short: (§2)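 Clinical staphylococcal isolates from patient body fluids, blood, genital secretions, pus or sputum; species by conventional methods or Vitek. Twofold dilutions in Mueller-Hinton broth, inoculum 5 × 10^5 CFU/ml, 37°C aerobic 24 h (CLSI M7-A6 microdilution). About 100 μl from each well without visible growth spread on MHA; 37°C 24 h. MBC = lowest concentration giving no growth on agar.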

[4] = system: Staphylococcus hominis; test: Antimicrobial activity against methicillin-susceptible coagulase-negative Staphylococcus hominis assessed as susceptible isolates after 24 hrs by broth microdilution method
[5] = system: Staphylococcus simulans; test: Antimicrobial activity against methicillin-resistant coagulase-negative Staphylococcus simulans assessed as resistant isolates after 24 hrs by broth microdilution method
[6] = system: Mammaliicoccus sciuri; test: Antimicrobial activity against methicillin-resistant coagulase-negative Staphylococcus sciuri assessed as resistant isolates after 24 hrs by broth microdilution method
[7] = system: Staphylococcus hominis; test: Antimicrobial activity against methicillin-resistant coagulase-negative Staphylococcus hominis assessed as resistant isolates after 24 hrs by broth microdilution method
[8] = system: Staphylococcus haemolyticus; test: Antimicrobial activity against methicillin-resistant coagulase-negative Staphylococcus haemolyticus assessed as resistant isolates after 24 hrs by broth microdilution method
[9] = system: Staphylococcus haemolyticus; test: Antimicrobial activity against methicillin-susceptible coagulase-negative Staphylococcus haemolyticus assessed as resistant isolates after 24 hrs by broth microdilution method
[10] = system: Mammaliicoccus sciuri; test: Antimicrobial activity against methicillin-susceptible coagulase-negative Staphylococcus sciuri assessed as susceptible isolates after 24 hrs by broth microdilution method
In short: (§3)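 Clinical isolates from blood, body fluids, pus, sputum or genital secretions, identified conventionally or by Vitek, were tested alongside ATCC 29213 and ATCC 12228 controls. CLSI M7-A6 broth microdilution in Mueller-Hinton broth used twofold dilutions from a 10% DMSO solution and 5 × 10^5 CFU/ml inoculum. Drug-free and uninoculated wells served as controls; incubation was aerobic at 37°C for 24 h. MIC was the lowest concentration with no visible growth.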

[11] = system: Staphylococcus hominis; test: Bactericidal activity against methicillin-susceptible coagulase-negative Staphylococcus hominis after 24 hrs by plate counting method; details: for MBC: Staphylococcus hominis, 24 h; in short: as §2
[12] = system: Staphylococcus hominis; test: Bactericidal activity against methicillin-resistant coagulase-negative Staphylococcus hominis after 24 hrs by plate counting method; details: for MBC: Staphylococcus hominis, 24 h
[13] = system: Staphylococcus aureus; test: Bactericidal activity against methicillin-resistant Staphylococcus aureus after 24 hrs by plate counting method; details: for MBC: Staphylococcus aureus, 24 h
[14] = system: Staphylococcus epidermidis; test: Antimicrobial activity against methicillin-resistant coagulase-negative Staphylococcus epidermidis after 24 hrs by broth microdilution method; in short: as §1
[15] = system: Staphylococcus epidermidis; test: Antimicrobial activity against methicillin-susceptible coagulase-negative Staphylococcus epidermidis assessed as susceptible isolates after 24 hrs by broth microdilution method
[16] = system: Staphylococcus aureus; test: Antimicrobial activity against methicillin-resistant Staphylococcus aureus assessed as susceptible isolates after 24 hrs by broth microdilution method
[17] = system: Staphylococcus hominis; test: Antimicrobial activity against methicillin-resistant coagulase-negative Staphylococcus hominis assessed as susceptible isolates after 24 hrs by broth microdilution method
[18] = system: Mammaliicoccus sciuri; test: Antimicrobial activity against methicillin-susceptible coagulase-negative Staphylococcus sciuri assessed as resistant isolates after 24 hrs by broth microdilution method
[19] = system: Staphylococcus haemolyticus; test: Antimicrobial activity against methicillin-susceptible coagulase-negative Staphylococcus haemolyticus after 24 hrs by broth microdilution method; in short: as §1
[20] = system: Staphylococcus haemolyticus; test: Bactericidal activity against methicillin-susceptible coagulase-negative Staphylococcus haemolyticus after 24 hrs by plate counting method; details: for MBC: Staphylococcus haemolyticus, 24 h; in short: as §2
[21] = system: Staphylococcus simulans; test: Antimicrobial activity against methicillin-susceptible coagulase-negative Staphylococcus simulans after 24 hrs by broth microdilution method; in short: as §1
[22] = system: Staphylococcus haemolyticus; test: Bactericidal activity against methicillin-resistant coagulase-negative Staphylococcus haemolyticus after 24 hrs by plate counting method; details: for MBC: Staphylococcus haemolyticus, 24 h
[23] = system: Staphylococcus aureus; test: Antimicrobial activity against methicillin-resistant Staphylococcus aureus assessed as resistant isolates after 24 hrs by broth microdilution method
[24] = system: Staphylococcus epidermidis; test: Antimicrobial activity against methicillin-susceptible coagulase-negative Staphylococcus epidermidis after 24 hrs by broth microdilution method; in short: as §1
[25] = system: Staphylococcus hominis; test: Antimicrobial activity against methicillin-susceptible coagulase-negative Staphylococcus hominis after 24 hrs by broth microdilution method; in short: as §1
[26] = system: Staphylococcus epidermidis; test: Bactericidal activity against methicillin-resistant coagulase-negative Staphylococcus epidermidis after 24 hrs by plate counting method; details: for MBC: Staphylococcus epidermidis, 24 h
[27] = system: Staphylococcus epidermidis; test: Antimicrobial activity against methicillin-resistant coagulase-negative Staphylococcus epidermidis assessed as resistant isolates after 24 hrs by broth microdilution method
[28] = system: Mammaliicoccus sciuri; test: Bactericidal activity against methicillin-susceptible coagulase-negative Staphylococcus sciuri after 24 hrs by plate counting method; details: for MBC: Mammaliicoccus sciuri, 24 h; in short: as §2
[29] = system: Mammaliicoccus sciuri; test: Antimicrobial activity against methicillin-susceptible coagulase-negative Staphylococcus sciuri after 24 hrs by broth microdilution method; in short: as §1
[30] = system: Staphylococcus aureus; test: Antimicrobial activity against methicillin-resistant Staphylococcus aureus after 24 hrs by broth microdilution method; in short: as §1
[31] = system: Mammaliicoccus sciuri; test: Bactericidal activity against methicillin-resistant coagulase-negative Staphylococcus sciuri after 24 hrs by plate counting method; details: for MBC: Mammaliicoccus sciuri, 24 h; in short: as §2
[32] = system: Staphylococcus epidermidis; test: Antimicrobial activity against methicillin-resistant coagulase-negative Staphylococcus epidermidis assessed as susceptible isolates after 24 hrs by broth microdilution method
[33] = system: Staphylococcus hominis; test: Antimicrobial activity against methicillin-resistant coagulase-negative Staphylococcus hominis after 24 hrs by broth microdilution method; in short: as §1
[34] = system: Staphylococcus aureus; test: Bactericidal activity against methicillin-susceptible Staphylococcus aureus after 24 hrs by plate counting method; details: for MBC: Staphylococcus aureus, 24 h; in short: as §2
[35] = system: Staphylococcus aureus; test: Antimicrobial activity against methicillin-susceptible Staphylococcus aureus assessed as resistant isolates after 24 hrs by broth microdilution method
[36] = system: Staphylococcus epidermidis; test: Bactericidal activity against methicillin-susceptible coagulase-negative Staphylococcus epidermidis after 24 hrs by plate counting method; details: for MBC: Staphylococcus epidermidis, 24 h; in short: as §2
[37] = system: Staphylococcus simulans; test: Antimicrobial activity against methicillin-resistant coagulase-negative Staphylococcus simulans after 24 hrs by broth microdilution method; in short: as §1
[38] = system: Staphylococcus haemolyticus; test: Antimicrobial activity against methicillin-susceptible coagulase-negative Staphylococcus haemolyticus assessed as susceptible isolates after 24 hrs by broth microdilution method
[39] = system: Staphylococcus simulans; test: Antimicrobial activity against methicillin-susceptible coagulase-negative Staphylococcus simulans assessed as susceptible isolates after 24 hrs by broth microdilution method; in short: as §3
[40] = system: Staphylococcus simulans; test: Bactericidal activity against methicillin-resistant coagulase-negative Staphylococcus simulans after 24 hrs by plate counting method; details: for MBC: Staphylococcus simulans, 24 h; in short: as §2
[41] = system: Staphylococcus aureus; test: Antimicrobial activity against methicillin-susceptible Staphylococcus aureus assessed as susceptible isolates after 24 hrs by broth microdilution method
[42] = system: Staphylococcus hominis; test: Antimicrobial activity against methicillin-susceptible coagulase-negative Staphylococcus hominis assessed as resistant isolates after 24 hrs by broth microdilution method
[43] = system: Staphylococcus epidermidis; test: Antimicrobial activity against methicillin-susceptible coagulase-negative Staphylococcus epidermidis assessed as resistant isolates after 24 hrs by broth microdilution method
[44] = system: Mammaliicoccus sciuri; test: Antimicrobial activity against methicillin-resistant coagulase-negative Staphylococcus sciuri after 24 hrs by broth microdilution method; in short: as §1
[45] = system: Staphylococcus aureus; test: Antimicrobial activity against methicillin-susceptible Staphylococcus aureus after 24 hrs by broth microdilution method; in short: as §1

Cc1onc(-c2ccccc2)c1C(=O)N[C@@H]1C(=O)N2[C@@H]1SC(C)(C)[C@@H]2C(=O)O [OXACILLIN]
0.25 µg/mL: MBC [3] | MBC [11] | MBC [20] | MBC [28] | MBC [36]
26%: Activity [1] | Activity [17] | Activity [32]
74%: Activity [5] | Activity [6] | Activity [7] | Activity [8] | Activity [27]
8 µg/mL: MBC90 [3] | MBC90 [11] | MBC90 [20] | MBC90 [28] | MBC90 [36]
16 µg/mL: MBC50 [34]
2 µg/mL: MBC50 [3] | MBC50 [11] | MBC50 [20] | MBC50 [28] | MBC50 [36]
512 µg/mL: MBC90 [13]
11%: Activity [35]
100%: Activity [23]
0%: Activity [16]
256 µg/mL: MBC90 [12] | MBC50 [13] | MBC [13] | MBC90 [22] | MBC90 [26] | MBC90 [31] | MBC90 [40]
4%: Activity [9] | Activity [18] | Activity [42] | Activity [43]
64 µg/mL: MIC50 [2] | MIC90 [2] | MIC50 [14] | MIC90 [14] | MIC50 [30] | MIC90 [30] | MIC50 [33] | MIC90 [33] | MBC90 [34] | MIC50 [37] | MIC90 [37] | MIC50 [44] | MIC90 [44]
0.5 µg/mL: MIC90 [19] | MIC90 [21] | MIC90 [24] | MIC90 [25] | MIC90 [29]
96%: Activity [4] | Activity [10] | Activity [15] | Activity [38] | Activity [39]
0.125 µg/mL: MIC [19] | MIC50 [19] | MIC [21] | MIC50 [21] | MIC [24] | MIC50 [24] | MIC [25] | MIC50 [25] | MIC [29] | MIC50 [29] | MIC [45] | MIC50 [45]
1 µg/mL: MBC [12] | MBC [22] | MBC [26] | MBC [31] | MBC [34] | MBC [40] | MIC90 [45]
89%: Activity [41]

Cc1ccc(C(C)C)c(O)c1 [THYMOL]
128 µg/mL: MIC90 [2] | MIC90 [14] | MIC50 [30] | MIC90 [30] | MIC90 [33] | MBC [34] | MIC90 [37] | MIC90 [44] | MIC50 [45] | MIC90 [45]
256 µg/mL: MBC50 [3] | MBC50 [11] | MBC [13] | MBC50 [20] | MBC50 [28] | MBC50 [34] | MBC50 [36]
512 µg/mL: MBC90 [3] | MBC90 [11] | MBC50 [13] | MBC90 [20] | MBC90 [28] | MBC90 [34] | MBC90 [36]
64 µg/mL: MIC50 [2] | MBC [3] | MBC [11] | MBC [12] | MIC50 [14] | MIC50 [19] | MIC90 [19] | MBC [20] | MIC50 [21] | MIC90 [21] | MBC [22] | MIC50 [24] | MIC90 [24] | MIC50 [25] | MIC90 [25] | MBC [26] | MBC [28] | MIC50 [29] | MIC90 [29] | MBC [31] | MIC50 [33] | MBC [36] | MIC50 [37] | MBC [40] | MIC50 [44]
